According to ChEMBL document CHEMBL3817747 (J Med Chem, 2016):
pEC50: −log10 of the molar value.

Test system: Influenza A virus
Test: Antiviral activity against oseltamivir-resistant Influenza A virus A/WSN/1933(H1N1) infected in MDCK cells assessed as protection against virus-induced cytopathic effect after 48 hrs by CellTiter 96 AQueous Non-Radioactive cell proliferation assay
Format: functional, organism-based
Summary of the method: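 Virus stock (100 TCID50, TCID50 set by serial dilution on MDCK and Reed–Müench) mixed 1:1 with inhibitor at varied concentrations, then used to infect MDCK cells (1 × 10^5 cells/mL) grown in DMEM with 10% FBS. Incubated 48 h, 37 °C, 5% CO2. CPE read by MTS-type reagent, 15 min, A490. EC50 from curve fit of % CPE vs concentration; mean ± SD of three experiments.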

| Structure (SMILES) | pEC50 |
| --- | --- |
| CCC(CC)[C@H](NC(C)=O)[C@@H]1C[C@@H](P(=O)(O)O)C[C@H]1NC(=N)N | 6.46 |
| CCCCCCOP(=O)(O)[C@@H]1C[C@@H]([C@@H](NC(C)=O)C(CC)CC)[C@H](NC(=N)N)C1 | 7.36 |
| CC(=O)N[C@H]1[C@H]([C@H](O)[C@H](O)CO)OC(C(=O)O)=C[C@@H]1NC(=N)N [ZANAMIVIR] | 7.79 |
| CCOP(=O)(O)[C@H]1C[C@@H](NC(=N)N)[C@H]([C@@H](NC(C)=O)C(CC)CC)[C@@H]1O | 7.18 |
| CCCCCCOP(=O)(O)[C@H]1C[C@@H](NC(=N)N)[C@H]([C@@H](NC(C)=O)C(CC)CC)[C@@H]1O | 7.73 |
| CCC(CC)[C@H](NC(C)=O)[C@@H]1C=C(P(=O)(O)O)C[C@H]1NC(=N)N | 7.30 |
| CCC(CC)O[C@@H]1C=C(C(=O)O)C[C@H](N)[C@H]1NC(C)=O [OSELTAMIVIR CARBOXYLATE] | 8.26 |
| CCC(CC)[C@H](NC(C)=O)[C@@H]1[C@H](O)[C@@H](P(=O)(O)O)C[C@H]1NC(=N)N | 6.58 |
| CCC(CC)[C@H](NC(C)=O)[C@@H]1[C@H](O)[C@@H](C(=O)O)C[C@H]1NC(=N)N [PERAMIVIR ANHYDROUS] | 8.82 |
| CCOP(=O)(O)[C@@H]1C[C@@H]([C@@H](NC(C)=O)C(CC)CC)[C@H](NC(=N)N)C1 | 7.05 |
| CCCCCCOP(=O)(O)C1=C[C@@H]([C@@H](NC(C)=O)C(CC)CC)[C@H](NC(=N)N)C1 | 7.73 |
| CCOP(=O)(O)C1=C[C@@H]([C@@H](NC(C)=O)C(CC)CC)[C@H](NC(=N)N)C1 | 7.72 |
